Experimental data from ChEMBL document CHEMBL1153954, “Promiscuous aggregate-based inhibitors promote enzyme unfolding” (J Med Chem, 2009).
Activity calls are given as the source filed them. The rule behind the calls is not given here.

What was measured:
AmpC (Escherichia coli) [1] = biological target: AmpC (Escherichia coli) (UniProt Q83TT7); test: Inhibition of Escherichia coli AmpC assessed as induction of protein unfolding measured by trypsin mediated degradation of compound-AmpC enzyme complex at 100 uM after 4 hrs by gel electrophoresis
How it was run: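 AmpC (0.5 μM) was preincubated 5 min with or without 100 μM aggregator in 50 mM KPi, pH 7.0, 1% DMSO final. Trypsin (0.01 or 0.025 mg/mL) was then added, and digestion ran at room temperature for 0, 15, 30 min, 1 h or 4 h. Samples were boiled in DTT-containing loading buffer and the AmpC band was followed by SDS-PAGE.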

AmpC (Escherichia coli) [2] = biological target: AmpC (Escherichia coli) (UniProt Q83TT7); test: Inhibition of Escherichia coli AmpC assessed as induction of protein unfolding measured by trypsin mediated degradation of compound-AmpC enzyme complex at 250 uM after 15 mins by gel electrophoresis
How it was run: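 AmpC β-lactamase (0.5 μM) in 50 mM KPi, pH 7.0, with or without aggregator at 250 μM (1% DMSO final). Trypsin (0.01 or 0.025 mg/mL) added after 5 min. Digestion ran at room temperature for 0 min to 4 h. Samples were boiled 2 min in DTT-containing loading buffer, run on SDS-PAGE, and the β-lactamase band was scored against compound-free enzyme.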

AmpC (Escherichia coli), sequence (Q83TT7 as listed by the source): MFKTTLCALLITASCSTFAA

Activity (AmpC (Escherichia coli) [1])	Activity (AmpC (Escherichia coli) [2])	Compound
Active	–	CCCCCCNC(=O)Nc1ccc(S(=O)(=O)Nc2ccc(CCNC[C@H](O)COc3ccc(O)cc3)cc2)cc1
–	Active	Nc1c(/N=N/c2ccc(-c3ccc(/N=N/c4cc(S(=O)(=O)O)c5ccccc5c4N)cc3)cc2)cc(S(=O)(=O)O)c2ccccc12
–	Active	COC(=O)C1=C(C)NC(C)=C(C(=O)OCCN(C)Cc2ccccc2)C1c1cccc([N+](=O)[O-])c1 (stereo not drawn)
